Compound activity: PubChem, several laboratories
Shown are actives, neighbours in structure and some others; about 2% of the full set was active somewhere.
PKA-R1A act = PKA-R1A complex activation. AID 504707. PKA-R1A dissociation, Cy5-IP20 fluorescence polarization; scaled: DMSO 0%, 113 µM cGMP 100%. activation, % at 11.4 µM. P00514+P68181. actives 0.083% (n = 340,000);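 active means percent activation above the mean of all tested compounds plus 3 SD, cut at about 19% in these data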;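 further: higher means more PKAc released from R1A so a rise in polarization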
CAL PDZ FP-1 = blocks peptide binding to the human CAL PDZ domain; purified CAL PDZ, TMR-peptide fluorescence polarization, 1 h; actives 0.92% (n = 300,000); Q9HD26; inhibition, % at 24.9 µM;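 active means mean inhibition of at least 30% with at least half of replicates also reaching 30%; inconclusive means no clear call, values can overlap the other calls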
dFosB act-1 = activators of mouse delta FosB homodimer | activation, % at 25 µM | purified delta FosB, TAMRA-CDK5 oligo fluorescence polarization; percent of positive-control signal above neutral wells | actives 0.99% (n = 340,000) | P13346;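 active means mean activation above about 17%, with every replicate also reaching it, limit read from the data, passing the limit was not always enough; inconclusive means only one of the two conditions met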
Target sequence (P13346 whole entry, looked up): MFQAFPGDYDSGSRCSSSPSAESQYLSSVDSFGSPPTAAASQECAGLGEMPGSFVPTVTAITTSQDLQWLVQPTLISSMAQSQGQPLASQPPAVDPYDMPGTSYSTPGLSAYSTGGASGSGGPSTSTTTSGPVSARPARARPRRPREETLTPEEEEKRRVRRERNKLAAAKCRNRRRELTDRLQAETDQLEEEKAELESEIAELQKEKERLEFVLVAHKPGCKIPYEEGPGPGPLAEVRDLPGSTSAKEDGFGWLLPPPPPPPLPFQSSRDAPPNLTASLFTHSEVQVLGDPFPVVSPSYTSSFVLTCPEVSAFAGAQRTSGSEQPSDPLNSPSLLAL
PKA-R2B act = PKA-R2B complex activation; P22694+P31323; PKA-R2B holoenzyme dissociation, Cy5-IP20 fluorescence polarization; R2B truncated from residue 108, S112A mutant; 0% DMSO only, 100% 113 µM cGMP; activation, % at 11.4 µM; actives 0.079% (n = 340,000); AID 504700;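 active means activation above a cutoff set at the mean over all compounds plus 3 SD, cut at about 18% in these data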;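 further: higher means more holoenzyme dissociation and a rise in polarization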
NTR1 agonist = agonists of human neurotensin receptor NTR1. activation, % at 20 µM. actives 0.17% (n = 330,000). NTR1-U2OS beta-arrestin-GFP spot imaging, agonist mode;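 active means activation at or above 40% of the spot to cytoplasm intensity ratio, with at least 20 cells analyzed; inconclusive means wells under 20 cells, flagged as cytotoxic or low count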
CAL PDZ FP-2 = blocks peptide binding to human CAL PDZ domain; Q9HD26; purified CAL PDZ, TMR-peptide fluorescence polarization, 1 h; inhibition, % at 20 µM; actives 0.02% (n = 330,000); AID 504414;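 active means highest replicate inhibition of at least 40%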
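Material – purified CerCALP PDZ construct · Detection – FP readout, S and P plane fluorescence · Measure – percent inhibition from loss of millipolarization · Controls – unlabelled peptide for full inhibition, DMSO wells as neutral · Probe or stimulus – TMR-labelled reporter peptide T*-PRC34 bound in PDZ groove · Times – 1 h at RT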
dFosB act-2 = enhances mouse delta FosB homodimer binding to DNA | 2,400 tested, under 10 active | activation, % at 24.9 µM | shares compounds with dFosB act-1 | purified delta FosB, TAMRA-CDK5 oligo fluorescence polarization; normalised: neutral wells 0, positive control 100;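 active means highest replicate activation at or above 34% and every replicate reaching that threshold; inconclusive means meets only one of the two criteria; inactive means meets neither criterion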;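 further: higher polarization means more probe DNA bound by delta FosB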
Numbers stand for hits; n = inactive; u = inconclusive; x = no result shown.

SMILES | PKA-R1A act | CAL PDZ FP-1 | dFosB act-1 | PKA-R2B act | NTR1 agonist | CAL PDZ FP-2 | dFosB act-2
Cn1cccc1-c1nc2ccc(NC(=O)c3ccco3)cc2[nH]1 | n | n | n | n | n | n | x
O=C(Cc1cccc2ccccc12)N/N=C/c1ccc(F)cc1 | n | n | n | n | n | n | x
O=C(Cn1nnc(-c2ccccc2)n1)Nc1cccc(S(=O)(=O)N2CCOCC2)c1 | n | n | n | n | n | n | x
COc1cccc(-n2cnc3c(sc4nc(N5CCOCC5)c5c(c43)CCCC5)c2=O)c1 | n | n | n | n | n | n | x
CN(C)CCNC(=S)Nc1ccc(-c2nc3ccccc3[nH]2)cc1 | n | n | n | n | n | n | x
CCOc1ccc(-n2nc3ccc(NC(=O)c4ccc5c(c4)OCCO5)cc3n2)cc1 | n | n | 99 | n | n | n | n
COc1cc2ccnc(C=NO)c2cc1OC | n | x | x | n | x | x | x
COCCN(C(=O)COC(=O)CCc1ccccc1OC)c1c(N)n(Cc2ccccc2)c(=O)[nH]c1=O | n | n | n | n | n | n | x
O=C(Cn1cncn1)N/N=C/c1ccccc1O | n | n | n | n | n | n | x
COc1ccc(C(=O)Nc2nc(-c3ccccc3)c(C(C)=O)s2)c(OC)c1 | n | n | 32 | n | n | n | n
Fc1ccc(Nc2nc(-c3ccncc3)nc3ccccc23)cc1F | n | n | 89 | n | n | n | n
O=[N+]([O-])c1cc2c(cc1/C=N/Nc1nc(Nc3ccccc3)nc(N3CCCCC3)n1)OCO2 | n | n | 38 | n | n | x | n
CCOC(=O)c1c(-c2ccccc2)oc2ccc(OCC(O)CNCCN(C)C)cc12 (centres undefined) | n | n | n | n | n | n | x
COc1ccc(/C=N/Nc2nc(N3CCCC3)nc(N3CCCC3)n2)cc1 | n | n | n | n | x | n | x
CCCCCCN1C[C@H](n2cc(C3CC3)nn2)[C@@H](O)C[C@@H]1c1ccccc1 | n | x | x | n | x | x | x
COc1ccc(-c2nnc(SCC(=O)c3ccc(O)cc3O)o2)cc1 | n | x | 40 | n | n | n | n
Cc1nc(C)c(-c2csc(Nc3ccc(Cl)cn3)n2)s1 | n | x | x | n | x | x | x
Cc1ccc(SCC(=O)OCC(=O)N(CC(C)C)c2c(N)n(Cc3ccccc3)c(=O)[nH]c2=O)cc1C | n | n | 33 | n | n | n | n
O=C(Cn1cnc2sc3c(c2c1=O)CCCC3)NCC(=O)Nc1ccccc1F | n | n | n | n | n | n | x
COc1ccc(C(=O)N2CCC3(CC2)NCCc2[nH]cnc23)cc1OC | n | n | n | n | n | n | x
CC(=O)c1sc(NC(=O)C2CCCN2S(=O)(=O)c2ccccc2F)nc1C (centres undefined) | n | n | 20.8 | n | n | n | n
O=C(CSc1nc2ccccc2[nH]1)NC1CCCc2ccccc21 (centres undefined) | n | n | n | n | n | n | x
CN(CC(=O)Nc1cccc(Cl)c1)S(=O)(=O)c1ccc2c(c1)n(C)c(=O)c(=O)n2C | n | n | 46 | n | n | n | n
O=C(COc1ccc(Cl)cc1)Nc1ccc2oc(-c3ccncc3)nc2c1 | n | x | 37.1 | n | n | n | n
Cc1c(C(=O)Nc2cccc([N+](=O)[O-])c2)csc1-c1ccccc1 | n | n | 58 | n | n | n | n
SMILES | PKA-R1A act | CAL PDZ FP-1 | dFosB act-1 | PKA-R2B act | NTR1 agonist | CAL PDZ FP-2 | dFosB act-2
C=CCNC(=O)c1ccc(Cn2c(=S)[nH]c3cc4c(cc3c2=O)OCO4)cc1 | n | n | 34 | n | n | n | n
O=S(=O)(c1cc(F)ccc1F)N1CCN(C2CCCCC2)CC1 | n | n | n | n | n | n | x
Cc1cccc(NC(=O)C2(C)CC3c4ccccc4C2c2ccccc23)c1 (centres undefined) | n | n | 29.2 | n | n | x | n
O=C(CCC(=O)Nc1nnc(C2CCCCC2)s1)NCc1ccc(F)cc1 | n | n | n | n | n | n | x
Cc1ccc(OCc2nnc(SCC(=O)Nc3nccs3)n2-c2ccccc2)cc1C | n | n | n | n | n | n | x
CC1CC(C)CN(C(=S)SCc2nc(N)nc(Nc3ccccc3)n2)C1 (centres undefined) | n | n | 38 | n | n | n | n
O=C(O)c1ccc(N=Nc2c(O)[nH]c3ccc(Br)cc23)cc1 | n | n | n | n | n | x | x
O=C(Cn1nnc(-c2ccc(F)cc2)n1)Nc1ccc2c(c1)OCCO2 | n | n | 36 | n | n | n | n
COc1ccc(/C(C)=N/NC(=O)Cc2c(C)nc(C)[nH]c2=O)cc1 | n | n | n | n | n | n | x
COc1cc(/C=C2\SC(=S)N(CCCCC(=O)O)C2=O)ccc1OS(=O)(=O)c1ccc(C)cc1 | n | n | n | n | n | n | x
COc1cc(/C=C/C(=O)OCC(=O)N2CCCC2)cc(OC)c1OC | n | n | n | n | n | n | x
Nc1nonc1-n1nnc(C(=O)N/N=C/c2cccc(Cl)c2)c1-c1ccc2c(c1)OCO2 | n | n | 72 | n | n | n | n
Cc1ccc(NC(=O)c2c(C(=O)Nc3ccccc3)sc3nc(C)cc(=O)n23)cc1 | n | n | 32 | n | n | n | n
CCOc1cc(/C=N/NC(=O)C2CCCC2)ccc1OC(C)C | n | x | n | n | n | n | x
Cc1cccc(NC(=O)CCC(=O)Nc2nnc(C3CCCCC3)s2)c1 | n | n | 30.1 | n | n | n | n
